Measurements as given in the array DNA melting data of Ke et al. (doi:10.1101/2024.01.08.574731).

Legend:
[1] = melting temperature; fluorescence melt of hairpins on a sequencing array, two-state fit, raised by 9.35 °C to match UV melts; details: sodium 0.088 M
Outline: (§1)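 Cy3 fluorescence of library hairpins on a sequenced MiSeq flow cell, with annealed Cy3 and quencher oligos, was imaged in 50 mM Na-HEPES pH 8.0, 25 mM NaCl in 2.5 °C steps up to 60 °C. Signals were normalised to pre-quench Cy3 and to control variants. Melting temperature and folding enthalpy came from bootstrapped two-state fits, inverse-variance combined over four replicates. Fitted temperatures were raised by 9.35 °C to match UV melts.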

[2] = folding enthalpy; higher = less favourable; fluorescence melt of hairpins on a sequencing array, two-state fit; details: sodium 0.088 M
Outline: as §1

Question: Which Tm [1] does the source give for GGACCACCGAAAGGTTCC (((..(((....)))))) here?
Answer: 29.6 °C

Question: What about the folding enthalpy [2] of the same sequence?
Answer: -11.2 kcal/mol

Question: With GGACCAGCGAAAGCTTCC (((..(((....)))))) as the sequence, how does the Tm [1] read?
Answer: 25.2 °C

Question: What about the folding enthalpy [2] of the same sequence?
Answer: -10.3 kcal/mol

Question: With GGACCAGGAAACTGATCC (((.(((....))).))) as the sequence, how does the Tm [1] read?
Answer: 40.3 °C

Question: What about the folding enthalpy [2] of the same sequence?
Answer: -34.2 kcal/mol

Question: What does the source list for GGACCCACGAAAGTGTCC (((..(((....))))))?
Answer: Tm [1]: 36.4 °C; folding enthalpy [2]: -14.4 kcal/mol

Question: For GGACCCCGAAAGGGATCC (((.(((....))).))), which Tm [1] is on record?
Answer: 55.3 °C

Question: What about the folding enthalpy [2] of the same sequence?
Answer: -26.9 kcal/mol

Question: Which Tm [1] does the source give for GGACCCGCGAAAGCGTCC (((..(((....)))))) here?
Answer: 36.7 °C

Question: And the folding enthalpy [2]?
Answer: -12.4 kcal/mol

Question: With GGACCGCGAAAGCGATCC (((.(((....))).))) as the sequence, how does the Tm [1] read?
Answer: 59 °C

Question: And the folding enthalpy [2]?
Answer: -27.9 kcal/mol

Question: Which Tm [1] does the source give for GGACCGGCGAAAGCCTCC (((..(((....)))))) here?
Answer: 27.5 °C

Question: What about the folding enthalpy [2] of the same sequence?
Answer: -10.2 kcal/mol

Question: Which Tm [1] does the source give for GGACCGGGAAACCAGTCC ((((.((....)).)))) here?
Answer: 47.3 °C

Question: What about the folding enthalpy [2] of the same sequence?
Answer: -23.4 kcal/mol

Question: What does the source list for GGACCGGGAAACCGGTTC (.(((((....))))).)?
Answer: Tm [1]: 59 °C; folding enthalpy [2]: -22.3 kcal/mol

Question: For GGACCGGGAAACTGGTCC (((((.(....).))))), which Tm [1] is on record?
Answer: 58.2 °C

Question: And the folding enthalpy [2]?
Answer: -44.9 kcal/mol

Question: Which Tm [1] does the source give for GGACCTCGAAAGAGTTCC (((.(((....))).))) here?
Answer: 45 °C

Question: And the folding enthalpy [2]?
Answer: -27.2 kcal/mol

Question: For GGACCTGGAAACAAGTCC ((((.((....)).)))), which Tm [1] is on record?
Answer: 38.7 °C

Question: What about the folding enthalpy [2] of the same sequence?
Answer: -23.5 kcal/mol

Question: With GGACGACGAAAGTCTTCC (((.(((....))).))) as the sequence, how does the Tm [1] read?
Answer: 48.9 °C

Question: And the folding enthalpy [2]?
Answer: -27.1 kcal/mol

Question: For GGACGAGAAATCGTCC ((((((....)))))), which Tm [1] is on record?
Answer: 60.2 °C

Question: What about the folding enthalpy [2] of the same sequence?
Answer: -47 kcal/mol

Question: For GGACGCGAAAGCGAGTCC ((((((....)))..))), which Tm [1] is on record?
Answer: 55.4 °C

Question: And the folding enthalpy [2]?
Answer: -21 kcal/mol

Question: Which Tm [1] does the source give for GGACGCGAAAGCGATTCC ((((((....)))..))) here?
Answer: 36.5 °C

Question: And the folding enthalpy [2]?
Answer: -11 kcal/mol

Question: With GGACGCGAAAGCGCATCC ((((((....)))..))) as the sequence, how does the Tm [1] read?
Answer: 34.5 °C

Question: And the folding enthalpy [2]?
Answer: -10.1 kcal/mol

Question: For GGACGCGAAAGCGCCTCC ((((((....)))..))), which Tm [1] is on record?
Answer: 60.2 °C

Question: And the folding enthalpy [2]?
Answer: -11.6 kcal/mol

Question: For GGACGCGAAAGCGGGTCC ((((((....)))..))), which Tm [1] is on record?
Answer: 54.2 °C

Question: What about the folding enthalpy [2] of the same sequence?
Answer: -14 kcal/mol

Question: For GGACGTCGAAAGACATCC (((.(((....))).))), which Tm [1] is on record?
Answer: 47.3 °C

Question: And the folding enthalpy [2]?
Answer: -26.5 kcal/mol

Question: Which results are given for GGACGTCGAAAGACCTCC (((.(((....))).)))?
Answer: Tm [1]: 41.2 °C; folding enthalpy [2]: -22.3 kcal/mol

Question: Which Tm [1] does the source give for GGACTACCGAAAGGTTCC (((..(((....)))))) here?
Answer: 32.8 °C

Question: What about the folding enthalpy [2] of the same sequence?
Answer: -11.2 kcal/mol

Question: Which results are given for GGACTCGAAAGAGACTCC ((((((....)))..)))?
Answer: Tm [1]: 36 °C; folding enthalpy [2]: -11.6 kcal/mol

Question: With GGACTCGAAAGAGATTCC ((((((....)))..))) as the sequence, how does the Tm [1] read?
Answer: 25.6 °C

Question: And the folding enthalpy [2]?
Answer: -11.3 kcal/mol

Question: With GGACTCGAAAGAGCGTCC ((((((....)))..))) as the sequence, how does the Tm [1] read?
Answer: 32 °C

Question: What about the folding enthalpy [2] of the same sequence?
Answer: -16 kcal/mol

Question: What does the source list for GGACTCGCGAAAGCGTCC (((..(((....))))))?
Answer: Tm [1]: 39.1 °C; folding enthalpy [2]: -13.1 kcal/mol

Question: For GGACTCGGAAACGAGTTC (.(((((....))))).), which Tm [1] is on record?
Answer: 53.6 °C

Question: And the folding enthalpy [2]?
Answer: -38.3 kcal/mol

Question: Which results are given for GGACTCGGAAACGGGTTC (.((.((....)).)).)?
Answer: Tm [1]: 40.2 °C; folding enthalpy [2]: -25.7 kcal/mol

Question: With GGACTGCCGAAAGGCTCC (((..(((....)))))) as the sequence, how does the Tm [1] read?
Answer: 34.7 °C

Question: What about the folding enthalpy [2] of the same sequence?
Answer: -10.2 kcal/mol

Question: Which results are given for GGACTGCGAAAGCATCC (((.(((....))))))?
Answer: Tm [1]: 41.8 °C; folding enthalpy [2]: -13.5 kcal/mol

Question: For GGACTGCGAAAGCATTCC (((.(((....))).))), which Tm [1] is on record?
Answer: 48.5 °C

Question: What about the folding enthalpy [2] of the same sequence?
Answer: -29.8 kcal/mol

Question: Which results are given for GGACTGGGAAACCAATCC (((.(((....))).)))?
Answer: Tm [1]: 36 °C; folding enthalpy [2]: -28 kcal/mol

Question: Which Tm [1] does the source give for GGACTGGGAAACCAGCCC ((.((((....)))).)) here?
Answer: 50.4 °C

Question: And the folding enthalpy [2]?
Answer: -20.5 kcal/mol

Question: Which Tm [1] does the source give for GGACTGTCGAAAGACTCC (((..(((....)))))) here?
Answer: 21.5 °C

Question: And the folding enthalpy [2]?
Answer: -5.54 kcal/mol

Question: For GGACTTCGAAAGAAATCC (((.(((....))).))), which Tm [1] is on record?
Answer: 37.3 °C

Question: What about the folding enthalpy [2] of the same sequence?
Answer: -26.6 kcal/mol

Question: For GGACTTGGAAACAAATCC (((.(((....))).))), which Tm [1] is on record?
Answer: 35.3 °C

Question: And the folding enthalpy [2]?
Answer: -12.4 kcal/mol

Question: Which Tm [1] does the source give for GGACTTGGAAACGAGTTC (.(((.(....).))).) here?
Answer: 32.9 °C

Question: What about the folding enthalpy [2] of the same sequence?
Answer: -21.5 kcal/mol

Question: With GGAGAACCGAAAGGTTCC (((..(((....)))))) as the sequence, how does the Tm [1] read?
Answer: 43.1 °C

Question: And the folding enthalpy [2]?
Answer: -9.16 kcal/mol

Question: For GGAGAACGAAAGTTGTCC (((.(((....))).))), which Tm [1] is on record?
Answer: 51.5 °C

Question: And the folding enthalpy [2]?
Answer: -34.6 kcal/mol

Question: Which results are given for GGAGAAGAAATTCTCC ((((((....))))))?
Answer: Tm [1]: 47.7 °C; folding enthalpy [2]: -27.7 kcal/mol

Question: For GGAGAAGGAAACTTCCCC ((.((((....)))).)), which Tm [1] is on record?
Answer: 35.2 °C

Question: And the folding enthalpy [2]?
Answer: -16.8 kcal/mol

Question: Which results are given for GGAGAATCGAAAGATTCC (((..(((....))))))?
Answer: Tm [1]: 38.1 °C; folding enthalpy [2]: -15.8 kcal/mol

Question: For GGAGACCGAAAGGTTCC (((.(((....)))))), which Tm [1] is on record?
Answer: 48 °C

Question: And the folding enthalpy [2]?
Answer: -22.5 kcal/mol

Question: Which Tm [1] does the source give for GGAGACGAAAGTCATCC ((((((....))).))) here?
Answer: 45.5 °C

Question: What about the folding enthalpy [2] of the same sequence?
Answer: -17.3 kcal/mol
